Tests used:
Nischarin = Nischarin (Rattus norvegicus, UniProt Q4G017); experiment: Displacement of [3H]clonidine from imidazoline I1 receptor in Sprague-Dawley rat kidney membranes after 45 mins by scintillation counting; assay type: cell membranes, Membrane
Outline: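 Crude P2 membranes from male Sprague–Dawley rat kidney, 0.2–0.5 mg protein. […] Specific binding defined by 10 µM rilmenidine. 11 concentrations from 0.01 to 100 µM, 50 mM Tris-HCl pH 7.4, 45 min at RT. Filtration and scintillation counting; IC50.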

[1] = target: T1, Alpha-2A adrenergic receptor (Homo sapiens) (UniProt P08913); experiment: Agonist activity at human adrenoceptor alpha2A expressed in CHOK1 cells assessed as stimulation of agonist-induced [35S]GTPgammaS binding by scintillation counting assay relative to noradrenaline; assay type: functional, cell-based; settings: CHO-K1
T1 sequence (whole entry): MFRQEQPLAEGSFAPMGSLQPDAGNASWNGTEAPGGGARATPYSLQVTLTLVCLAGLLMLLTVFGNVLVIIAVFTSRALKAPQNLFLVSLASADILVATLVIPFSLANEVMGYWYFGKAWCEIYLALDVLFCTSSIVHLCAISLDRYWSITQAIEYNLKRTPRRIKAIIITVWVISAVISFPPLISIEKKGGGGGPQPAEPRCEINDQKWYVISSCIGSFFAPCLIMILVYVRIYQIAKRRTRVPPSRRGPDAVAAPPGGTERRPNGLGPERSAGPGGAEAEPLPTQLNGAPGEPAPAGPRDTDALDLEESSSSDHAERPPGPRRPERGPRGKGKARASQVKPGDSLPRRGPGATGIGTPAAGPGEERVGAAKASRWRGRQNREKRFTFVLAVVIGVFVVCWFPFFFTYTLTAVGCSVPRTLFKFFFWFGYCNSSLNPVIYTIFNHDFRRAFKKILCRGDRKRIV
Outline: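 Membranes from CHO-K1 cells stably expressing human α2A-adrenoceptor; 5 µg protein incubated with serial dilutions of agonist and 0.1 nM [35S]GTPγS in Tris buffer pH 7.4 with 1 µM GDP, MgCl2, NaCl, 30 min at RT. Filtered and counted by scintillation. EC50 and intrinsic activity relative to noradrenaline; means from 3 independent experiments.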

[2] = target: T2, Alpha-2A adrenergic receptor (Homo sapiens, UniProt P08913); experiment: Agonist activity at human adrenoceptor alpha2A expressed in CHOK1 cells assessed as stimulation of agonist-induced [35S]GTPgammaS binding by scintillation counting; assay type: functional, cell-based, CHO-K1
T2 sequence (P08913 whole entry): T1 sequence (whole entry)
Outline: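 Membranes from CHO-K1 cells stably expressing human α2A-adrenoceptor; 5 µg protein incubated with serial dilutions of agonist and 0.1 nM [35S]GTPγS in Tris buffer pH 7.4 with 1 µM GDP, MgCl2, NaCl, 30 min at RT. Filtered and counted by scintillation.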

[3] = Displacement of [3H]BFI from imidazoline I2 receptor in Sprague-Dawley rat brain membranes after 45 mins by scintillation counting; assay type: cell membranes, Membrane
Outline: (§1)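 Crude P2 membranes from male Sprague–Dawley rat brain (250–280 g), 0.2–0.3 mg protein. Radioligand 1 nM: [3H]2BFI for I2, [3H]prazosin for α1, [3H]RX821002 for α2. Non-specific binding defined by 10 µM BU224 (I2), 10 µM phenylephrine (α1) or 10 µM rauwolscine (α2). 11 concentrations from 0.01 nM to 100 µM, triplicate, 45 min at RT. Filtration and scintillation counting; Ki by Cheng–Prusoff.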

[4] = target: T3, Adrenergic receptor alpha-1 (Rattus norvegicus, UniProt P15823+P23944+P43140); experiment: Displacement of [3H]prazosin from adrenoceptor alpha1 in Sprague-Dawley rat brain after 45 mins by scintillation counting; outline: as §1
T3 sequence (P15823 whole entry): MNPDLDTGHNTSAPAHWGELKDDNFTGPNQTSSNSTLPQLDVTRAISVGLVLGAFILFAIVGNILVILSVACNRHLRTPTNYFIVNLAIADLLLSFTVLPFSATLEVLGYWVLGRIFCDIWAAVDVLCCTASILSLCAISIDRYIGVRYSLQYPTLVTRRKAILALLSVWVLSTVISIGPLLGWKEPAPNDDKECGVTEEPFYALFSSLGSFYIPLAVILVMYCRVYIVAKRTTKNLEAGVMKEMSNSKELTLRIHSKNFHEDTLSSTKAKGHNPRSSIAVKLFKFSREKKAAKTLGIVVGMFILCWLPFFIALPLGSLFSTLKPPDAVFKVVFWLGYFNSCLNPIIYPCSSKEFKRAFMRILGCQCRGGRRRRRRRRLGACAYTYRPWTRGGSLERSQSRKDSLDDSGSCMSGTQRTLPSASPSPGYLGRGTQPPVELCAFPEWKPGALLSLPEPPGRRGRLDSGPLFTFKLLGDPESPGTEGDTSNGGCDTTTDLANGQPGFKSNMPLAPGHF
T3 sequence (P23944 whole entry): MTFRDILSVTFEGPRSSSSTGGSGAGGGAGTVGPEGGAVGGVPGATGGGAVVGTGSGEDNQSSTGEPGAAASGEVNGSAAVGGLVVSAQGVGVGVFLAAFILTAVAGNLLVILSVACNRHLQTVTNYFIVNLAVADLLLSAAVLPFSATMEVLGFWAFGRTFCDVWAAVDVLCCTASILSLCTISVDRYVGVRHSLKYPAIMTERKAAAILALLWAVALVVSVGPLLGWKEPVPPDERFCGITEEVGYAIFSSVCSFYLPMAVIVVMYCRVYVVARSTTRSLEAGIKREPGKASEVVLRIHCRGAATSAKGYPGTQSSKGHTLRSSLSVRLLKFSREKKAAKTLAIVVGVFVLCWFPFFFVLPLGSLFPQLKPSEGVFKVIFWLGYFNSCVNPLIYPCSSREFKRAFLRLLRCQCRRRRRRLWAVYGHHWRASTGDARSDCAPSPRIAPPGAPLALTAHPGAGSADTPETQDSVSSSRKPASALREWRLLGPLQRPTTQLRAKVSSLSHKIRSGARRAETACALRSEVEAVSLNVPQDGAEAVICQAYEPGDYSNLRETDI
T3 sequence (P43140 whole entry): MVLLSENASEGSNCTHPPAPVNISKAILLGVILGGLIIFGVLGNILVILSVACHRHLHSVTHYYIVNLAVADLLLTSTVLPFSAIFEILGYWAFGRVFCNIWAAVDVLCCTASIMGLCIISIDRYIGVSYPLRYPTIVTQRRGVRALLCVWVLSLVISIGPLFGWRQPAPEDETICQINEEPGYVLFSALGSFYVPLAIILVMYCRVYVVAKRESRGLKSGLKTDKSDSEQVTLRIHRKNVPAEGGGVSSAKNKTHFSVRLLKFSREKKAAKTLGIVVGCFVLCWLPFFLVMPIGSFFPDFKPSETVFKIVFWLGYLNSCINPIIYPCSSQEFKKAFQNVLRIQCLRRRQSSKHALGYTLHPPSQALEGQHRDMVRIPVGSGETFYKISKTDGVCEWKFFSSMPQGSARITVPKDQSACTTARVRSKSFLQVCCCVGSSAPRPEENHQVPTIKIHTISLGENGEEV

Chain of Nischarin (Q4G017 whole entry): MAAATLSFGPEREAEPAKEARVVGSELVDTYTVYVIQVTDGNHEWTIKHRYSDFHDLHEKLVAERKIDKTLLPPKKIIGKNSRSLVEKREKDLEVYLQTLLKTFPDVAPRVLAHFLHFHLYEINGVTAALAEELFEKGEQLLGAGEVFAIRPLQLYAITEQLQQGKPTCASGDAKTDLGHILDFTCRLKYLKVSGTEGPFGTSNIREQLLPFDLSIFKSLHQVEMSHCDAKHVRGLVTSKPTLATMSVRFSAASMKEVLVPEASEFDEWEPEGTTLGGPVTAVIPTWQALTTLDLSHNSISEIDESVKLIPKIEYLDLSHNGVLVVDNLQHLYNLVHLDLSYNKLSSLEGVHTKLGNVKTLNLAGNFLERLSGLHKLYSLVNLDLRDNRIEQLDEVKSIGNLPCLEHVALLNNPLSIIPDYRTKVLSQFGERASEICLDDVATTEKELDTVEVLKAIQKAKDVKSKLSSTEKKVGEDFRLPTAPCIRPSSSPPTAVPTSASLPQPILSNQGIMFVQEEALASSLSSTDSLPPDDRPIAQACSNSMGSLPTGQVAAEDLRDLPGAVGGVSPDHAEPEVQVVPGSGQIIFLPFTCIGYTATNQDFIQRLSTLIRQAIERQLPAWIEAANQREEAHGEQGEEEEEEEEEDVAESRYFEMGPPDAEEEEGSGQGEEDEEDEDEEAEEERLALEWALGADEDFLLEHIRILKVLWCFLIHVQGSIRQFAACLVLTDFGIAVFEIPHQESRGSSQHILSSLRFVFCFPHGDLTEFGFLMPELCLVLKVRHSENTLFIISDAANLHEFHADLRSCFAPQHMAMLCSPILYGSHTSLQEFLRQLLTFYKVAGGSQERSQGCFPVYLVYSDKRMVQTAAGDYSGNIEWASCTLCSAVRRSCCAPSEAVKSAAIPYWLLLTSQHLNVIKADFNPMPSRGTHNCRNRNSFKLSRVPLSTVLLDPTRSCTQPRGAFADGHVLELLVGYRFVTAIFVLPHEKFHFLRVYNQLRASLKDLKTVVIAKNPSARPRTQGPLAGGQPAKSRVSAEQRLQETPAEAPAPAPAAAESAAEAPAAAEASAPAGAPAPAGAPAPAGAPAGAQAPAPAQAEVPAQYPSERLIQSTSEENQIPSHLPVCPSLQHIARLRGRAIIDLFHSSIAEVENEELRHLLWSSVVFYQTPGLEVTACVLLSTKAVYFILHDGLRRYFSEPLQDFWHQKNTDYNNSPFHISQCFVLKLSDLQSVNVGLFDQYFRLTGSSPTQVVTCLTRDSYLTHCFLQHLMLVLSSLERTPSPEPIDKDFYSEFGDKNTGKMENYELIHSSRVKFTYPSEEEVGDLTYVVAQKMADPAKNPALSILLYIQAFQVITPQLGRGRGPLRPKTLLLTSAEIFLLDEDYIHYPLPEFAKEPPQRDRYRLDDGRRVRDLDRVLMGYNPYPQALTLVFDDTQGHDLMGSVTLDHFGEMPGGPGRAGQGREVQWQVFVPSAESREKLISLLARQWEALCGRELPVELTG

## Cl.Clc1cccc2cnn(CC3=NCCN3)c12
Nischarin
  IC50: 0.856 µM
[1]
  Emax: 7.4%
[2]
  EC50: 16.6 µM
[3]
  Ki: 0.554 µM
[4]
  Ki: 0.0141 µM

## Cc1cccc2cnn(CC3=NCCN3)c12.Cl
Nischarin
  IC50: 96.4 µM
[1]
  Emax: 6.3%
[2]
  EC50: 17.4 µM
[3]
  Ki: 6.84 µM
[4]
  Ki: 0.101 µM

## Cl.c1ccc2c(c1)cnn2CC1=NCCN1
Nischarin
  IC50: 19.4 µM
[1]
  Emax: 6.3%
[2]
  EC50: 4.5 µM
[3]
  Ki: 42.2 µM
[4]
  Ki: 0.272 µM

Source: ChEMBL document CHEMBL1926556, “Synthesis and biological activities of 2-[(heteroaryl)methyl]imidazolines” (Bioorg Med Chem, 2012)
